# Measured values reported in ChEMBL document CHEMBL1134050, “Phenyl benzenesulfonamides are novel and selective 5-HT6 antagonists: identification of N-(2,5-dibromo-3-fluorophenyl)-4-methoxy-3-piperazin-1-ylbenzenesulfonamide (SB-357134)” (Bioorg Med Chem Lett, 2001).
# pKi: −log10 of the molar value.
# Assays:
# [1] = species on record: Rattus norvegicus; assay: Blood: Brain distribution ratio is determined in rat; type: ADME, organism-based
# In short: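 Rats received iv infusion for 8 h, and the brain:blood ratio was taken at steady state.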
# [2] = Bioavailability was determined upon 10 mg/kg in 1% methylcellulose peroral administration in rats; type: ADME, organism-based; details: rat, in vivo, po
# In short: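 Rats were given 10 mg/kg orally as a suspension in 1% methylcellulose (v/v) aq (n=3). Blood drug levels were determined by LC/MS/MS, and AUC/dose and bioavailability were derived from them.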
# [3] = target: 5-hydroxytryptamine receptor 6 (Homo sapiens, UniProt P50406); assay: Binding affinity against human 5-hydroxytryptamine 6 receptor
# [4] = test system: Rattus norvegicus; assay: Pharmacokinetic property( plasma concentration) was determined upon 10 mg/kg in 1% methylcellulose peroral administration in rats; type: ADME, organism-based; design: dose 10 mg/kg, route oral; details: in vivo, po
# [5] = Plasma Clearance measured at steady-state following iv infusion at 0.6 mg/kg/h in rats; type: ADME, organism-based; design: route intravenous; details: rat, 0.6 mg/kg/h infusion
# [6] = target: T1, 5-hydroxytryptamine receptor 1A (Homo sapiens, UniProt P08908); assay: Compound was evaluated for binding affinity against human cloned 5-hydroxytryptamine 1A receptor in HEK 293 cells using [3H]8-OH-DPAT as the radioligand; type: cell-based, HEK293
# T1 sequence (P08908 whole entry): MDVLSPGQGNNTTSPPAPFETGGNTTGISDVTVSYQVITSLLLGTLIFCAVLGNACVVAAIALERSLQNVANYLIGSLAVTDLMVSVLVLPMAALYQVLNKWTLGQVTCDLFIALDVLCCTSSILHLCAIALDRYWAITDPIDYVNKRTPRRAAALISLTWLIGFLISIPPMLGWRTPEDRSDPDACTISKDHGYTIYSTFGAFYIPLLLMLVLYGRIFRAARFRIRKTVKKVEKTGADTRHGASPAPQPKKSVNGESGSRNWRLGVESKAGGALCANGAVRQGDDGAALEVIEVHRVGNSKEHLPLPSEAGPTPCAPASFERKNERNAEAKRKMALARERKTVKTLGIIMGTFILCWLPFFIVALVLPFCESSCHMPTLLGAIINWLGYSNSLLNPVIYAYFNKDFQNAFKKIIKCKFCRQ
# In short: (§1)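 Radioligand binding to human cloned receptors: 5-HT1A in HEK 293 cells with [3H]-8-OH-DPAT; 5-HT1B and 5-HT1E in CHO cells with [3H]-5-HT; 5-HT2B in HEK 293 cells with [3H]-5-HT; D2 and D3 in CHO cells with [125I]-iodosulpride. Values are the mean of at least two determinations, each within 0.2 log unit of the mean.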
# [7] = Bioavailability in rat (dose 10 mg/kg in 10% Encapsin and 2% DMSO p.o.); details: in vivo, po
# [8] = target: D(3) dopamine receptor (Homo sapiens, UniProt P35462); assay: Compound was evaluated for binding affinity against Dopamine receptor D3 in CHO cells using [125I]iodosulpiride as the radioligand; type: cell-based; in short: as §1
# [9] = target: T2, 5-hydroxytryptamine receptor 1F (Homo sapiens, UniProt P30939); assay: Compound was evaluated for binding affinity against human cloned 5-hydroxytryptamine 1F receptor in CHO cells using [3H]-5-HT as the radioligand; type: cell-based
# T2 sequence (P30939 whole entry): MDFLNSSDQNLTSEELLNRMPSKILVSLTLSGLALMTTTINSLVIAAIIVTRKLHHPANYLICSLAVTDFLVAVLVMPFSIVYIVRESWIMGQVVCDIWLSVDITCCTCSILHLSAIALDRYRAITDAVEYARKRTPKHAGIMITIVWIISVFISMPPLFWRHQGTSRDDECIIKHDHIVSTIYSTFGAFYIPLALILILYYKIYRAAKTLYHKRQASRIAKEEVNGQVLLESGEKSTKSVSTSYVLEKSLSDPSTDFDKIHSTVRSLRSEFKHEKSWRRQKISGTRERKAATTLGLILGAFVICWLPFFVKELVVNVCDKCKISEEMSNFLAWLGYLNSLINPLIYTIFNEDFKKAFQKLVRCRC
# [10] = target: D(2) dopamine receptor (Homo sapiens, UniProt P14416); assay: Compound was evaluated for binding affinity against Dopamine receptor D2 in CHO cells using [125I]iodosulpiride as the radioligand; type: cell-based; in short: as §1
# [11] = target: 5-hydroxytryptamine receptor 2A (Homo sapiens, UniProt P28223); assay: Compound was evaluated for binding affinity against human cloned 5-hydroxytryptamine 2A receptor in HEK 293 cells using [3H]ketanserin as the radioligand; type: cell-based, HEK293
# [12] = target: 5-hydroxytryptamine receptor 1D (Homo sapiens, UniProt P28221); assay: Compound was evaluated for binding affinity against human cloned 5-hydroxytryptamine 1D receptor in CHO cells using [3H]5-HT as the radioligand; type: cell-based
# [13] = target: 5-hydroxytryptamine receptor 2B (Homo sapiens, UniProt P41595); assay: Compound was evaluated for binding affinity against human cloned 5-HT2B receptor in HEK 293 cells using [3H]5-HT as the radioligand; type: cell-based, HEK293; in short: as §1
# [14] = target: 5-hydroxytryptamine receptor 4 (Homo sapiens, UniProt Q13639); assay: Compound was evaluated for the binding affinity against human cloned 5-hydroxytryptamine 4 receptor in HeLa cells using [3H]-LSD as the radioligand; type: cell-based
# [15] = target: 5-hydroxytryptamine receptor 1E (Homo sapiens, UniProt P28566); assay: Compound was evaluated for binding affinity against human cloned 5-hydroxytryptamine 1E receptor in CHO cells using [3H]5-HT as the radioligand; type: cell-based; in short: as §1
# [16] = target: T3, 5-hydroxytryptamine receptor 2C (Homo sapiens, UniProt P28335); assay: Compound was evaluated for binding affinity against human cloned 5-hydroxytryptamine 2C receptor in HEK 293 cells using [3H]mesulergine as the radioligand; type: cell-based, HEK293
# T3 sequence (P28335 whole entry): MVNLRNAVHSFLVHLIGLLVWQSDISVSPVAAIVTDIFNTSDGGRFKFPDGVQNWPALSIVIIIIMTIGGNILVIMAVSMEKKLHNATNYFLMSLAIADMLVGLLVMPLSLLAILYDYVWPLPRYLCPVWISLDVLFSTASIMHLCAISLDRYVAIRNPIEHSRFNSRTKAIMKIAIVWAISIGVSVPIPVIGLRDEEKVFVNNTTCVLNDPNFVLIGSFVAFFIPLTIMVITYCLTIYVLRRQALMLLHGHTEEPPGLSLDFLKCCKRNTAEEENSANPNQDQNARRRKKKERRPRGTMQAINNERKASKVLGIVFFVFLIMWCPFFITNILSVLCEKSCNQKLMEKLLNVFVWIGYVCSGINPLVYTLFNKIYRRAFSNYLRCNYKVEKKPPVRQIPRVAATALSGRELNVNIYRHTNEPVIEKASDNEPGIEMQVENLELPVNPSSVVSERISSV
# [17] = target: T4, Alpha-1B adrenergic receptor (Homo sapiens, UniProt P35368); assay: Compound was evaluated for binding affinity against Alpha-1B adrenergic receptor
# T4 sequence (P35368 whole entry): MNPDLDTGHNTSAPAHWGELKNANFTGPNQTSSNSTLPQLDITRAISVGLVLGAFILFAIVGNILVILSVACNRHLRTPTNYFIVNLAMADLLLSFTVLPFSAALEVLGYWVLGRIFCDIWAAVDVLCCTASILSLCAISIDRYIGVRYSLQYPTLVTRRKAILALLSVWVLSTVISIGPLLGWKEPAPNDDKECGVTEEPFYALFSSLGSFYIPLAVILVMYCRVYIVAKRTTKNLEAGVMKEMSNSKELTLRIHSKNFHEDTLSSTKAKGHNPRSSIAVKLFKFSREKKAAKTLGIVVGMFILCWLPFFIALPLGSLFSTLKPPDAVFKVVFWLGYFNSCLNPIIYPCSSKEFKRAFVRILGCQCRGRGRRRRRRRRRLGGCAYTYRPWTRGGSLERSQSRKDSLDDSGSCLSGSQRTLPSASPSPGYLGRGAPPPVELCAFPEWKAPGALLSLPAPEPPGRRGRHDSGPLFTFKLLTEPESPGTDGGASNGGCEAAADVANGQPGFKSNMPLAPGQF
# [18] = target: 5-hydroxytryptamine receptor 1B (Homo sapiens, UniProt P28222); assay: Compound was evaluated for binding affinity against human cloned 5-hydroxytryptamine 1B receptor in CHO cells using [3H]5-HT as the radioligand; type: cell-based; in short: as §1
# [19] = target: 5-hydroxytryptamine receptor 7 (Homo sapiens, UniProt P34969); assay: Displacement of [3H]-5-CT from human 5-hydroxytryptamine 7 receptor expressed in HEK-293 cells; type: cell-based, HEK293
# Chain of 5-hydroxytryptamine receptor 7 (P34969 whole entry): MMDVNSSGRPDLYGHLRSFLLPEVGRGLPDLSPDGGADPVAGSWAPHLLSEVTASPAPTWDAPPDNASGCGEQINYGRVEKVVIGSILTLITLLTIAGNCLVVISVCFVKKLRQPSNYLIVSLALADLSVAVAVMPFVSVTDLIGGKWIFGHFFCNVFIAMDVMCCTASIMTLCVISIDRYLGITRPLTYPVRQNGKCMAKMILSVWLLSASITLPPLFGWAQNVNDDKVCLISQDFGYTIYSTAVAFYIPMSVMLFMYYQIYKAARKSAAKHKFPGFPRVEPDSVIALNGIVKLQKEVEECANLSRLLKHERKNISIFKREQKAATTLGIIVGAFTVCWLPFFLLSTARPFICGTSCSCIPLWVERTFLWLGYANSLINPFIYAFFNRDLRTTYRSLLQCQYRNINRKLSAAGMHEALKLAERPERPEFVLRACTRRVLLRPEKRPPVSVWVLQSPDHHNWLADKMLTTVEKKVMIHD
# Chain of 5-hydroxytryptamine receptor 6 (P50406 whole entry): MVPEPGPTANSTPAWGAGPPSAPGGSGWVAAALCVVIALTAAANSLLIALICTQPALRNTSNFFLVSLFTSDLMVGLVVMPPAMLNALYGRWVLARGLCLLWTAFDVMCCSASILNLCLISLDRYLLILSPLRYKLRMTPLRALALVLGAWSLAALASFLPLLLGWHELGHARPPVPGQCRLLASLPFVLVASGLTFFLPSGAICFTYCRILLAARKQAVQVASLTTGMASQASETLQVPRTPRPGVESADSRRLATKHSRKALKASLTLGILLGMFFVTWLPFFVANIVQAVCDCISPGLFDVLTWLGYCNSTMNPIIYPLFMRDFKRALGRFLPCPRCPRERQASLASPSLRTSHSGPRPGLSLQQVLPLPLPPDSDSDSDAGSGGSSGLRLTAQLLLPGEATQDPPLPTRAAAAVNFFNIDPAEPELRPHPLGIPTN
# Chain of D(3) dopamine receptor (P35462 whole entry): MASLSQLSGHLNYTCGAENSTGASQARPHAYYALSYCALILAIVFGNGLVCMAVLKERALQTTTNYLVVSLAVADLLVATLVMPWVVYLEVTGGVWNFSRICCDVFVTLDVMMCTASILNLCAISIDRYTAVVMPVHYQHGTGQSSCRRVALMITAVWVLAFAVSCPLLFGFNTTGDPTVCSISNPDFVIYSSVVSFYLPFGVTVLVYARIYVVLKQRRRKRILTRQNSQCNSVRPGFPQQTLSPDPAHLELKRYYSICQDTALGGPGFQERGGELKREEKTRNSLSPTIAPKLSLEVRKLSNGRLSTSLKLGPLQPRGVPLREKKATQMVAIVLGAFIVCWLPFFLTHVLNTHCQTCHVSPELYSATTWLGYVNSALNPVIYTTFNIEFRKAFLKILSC
# Chain of D(2) dopamine receptor (P14416 whole entry): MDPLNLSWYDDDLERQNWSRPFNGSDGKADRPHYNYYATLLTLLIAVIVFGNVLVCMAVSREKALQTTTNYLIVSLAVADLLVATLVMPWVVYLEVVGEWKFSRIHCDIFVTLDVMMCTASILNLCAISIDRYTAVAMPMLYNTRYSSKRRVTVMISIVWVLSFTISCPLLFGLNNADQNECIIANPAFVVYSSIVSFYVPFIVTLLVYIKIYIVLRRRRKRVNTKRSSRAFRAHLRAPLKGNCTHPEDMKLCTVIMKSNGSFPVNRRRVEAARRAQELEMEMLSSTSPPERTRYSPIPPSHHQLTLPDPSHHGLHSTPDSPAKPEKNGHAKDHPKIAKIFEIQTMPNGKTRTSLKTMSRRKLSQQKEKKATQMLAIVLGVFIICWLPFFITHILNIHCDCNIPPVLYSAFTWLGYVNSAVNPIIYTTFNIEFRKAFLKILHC
# Chain of 5-hydroxytryptamine receptor 2B (P41595 whole entry): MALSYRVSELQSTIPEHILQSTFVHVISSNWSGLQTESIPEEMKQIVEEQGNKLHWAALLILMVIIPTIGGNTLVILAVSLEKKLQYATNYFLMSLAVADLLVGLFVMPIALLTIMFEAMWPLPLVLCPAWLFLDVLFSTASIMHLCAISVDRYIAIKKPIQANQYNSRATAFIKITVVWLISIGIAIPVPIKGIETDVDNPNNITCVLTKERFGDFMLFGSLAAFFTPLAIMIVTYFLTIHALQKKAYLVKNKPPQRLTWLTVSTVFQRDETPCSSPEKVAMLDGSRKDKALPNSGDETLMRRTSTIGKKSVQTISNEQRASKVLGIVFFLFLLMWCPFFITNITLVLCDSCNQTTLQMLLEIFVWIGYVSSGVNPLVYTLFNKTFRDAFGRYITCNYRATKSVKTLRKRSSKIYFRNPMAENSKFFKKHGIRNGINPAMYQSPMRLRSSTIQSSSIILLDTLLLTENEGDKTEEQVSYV
# Chain of 5-hydroxytryptamine receptor 1B (P28222 whole entry): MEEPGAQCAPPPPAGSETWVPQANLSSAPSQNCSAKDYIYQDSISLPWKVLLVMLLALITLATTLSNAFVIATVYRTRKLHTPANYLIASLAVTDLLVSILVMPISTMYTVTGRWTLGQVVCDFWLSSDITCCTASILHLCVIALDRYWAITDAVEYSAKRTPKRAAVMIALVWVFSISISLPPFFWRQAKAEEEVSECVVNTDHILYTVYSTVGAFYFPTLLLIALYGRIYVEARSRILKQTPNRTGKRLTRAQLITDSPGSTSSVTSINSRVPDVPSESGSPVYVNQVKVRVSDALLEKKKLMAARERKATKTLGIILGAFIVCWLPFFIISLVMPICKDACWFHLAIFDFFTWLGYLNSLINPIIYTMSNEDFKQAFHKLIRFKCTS
# Chain of 5-hydroxytryptamine receptor 2A (P28223 whole entry): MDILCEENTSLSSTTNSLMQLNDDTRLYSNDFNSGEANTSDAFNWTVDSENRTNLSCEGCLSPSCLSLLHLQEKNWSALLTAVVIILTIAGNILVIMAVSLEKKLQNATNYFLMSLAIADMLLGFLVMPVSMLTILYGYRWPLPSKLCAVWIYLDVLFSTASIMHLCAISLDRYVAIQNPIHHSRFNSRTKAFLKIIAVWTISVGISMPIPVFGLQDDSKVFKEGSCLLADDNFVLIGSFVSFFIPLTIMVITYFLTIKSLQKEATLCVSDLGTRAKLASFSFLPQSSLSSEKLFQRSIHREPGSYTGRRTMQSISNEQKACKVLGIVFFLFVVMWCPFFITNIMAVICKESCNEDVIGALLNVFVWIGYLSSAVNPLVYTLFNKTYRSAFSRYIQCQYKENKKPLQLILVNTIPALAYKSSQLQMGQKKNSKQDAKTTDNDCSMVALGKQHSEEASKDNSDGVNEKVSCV
# Chain of 5-hydroxytryptamine receptor 1D (P28221 whole entry): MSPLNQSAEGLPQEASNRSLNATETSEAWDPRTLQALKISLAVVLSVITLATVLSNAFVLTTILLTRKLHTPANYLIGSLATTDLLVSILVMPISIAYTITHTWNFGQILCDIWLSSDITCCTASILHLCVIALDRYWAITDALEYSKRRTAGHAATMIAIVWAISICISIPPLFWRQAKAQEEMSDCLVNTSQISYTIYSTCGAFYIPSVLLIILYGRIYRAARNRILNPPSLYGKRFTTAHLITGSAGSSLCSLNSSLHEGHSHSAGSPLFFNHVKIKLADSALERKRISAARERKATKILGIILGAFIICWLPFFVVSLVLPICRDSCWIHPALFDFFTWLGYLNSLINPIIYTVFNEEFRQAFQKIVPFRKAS
# Chain of 5-hydroxytryptamine receptor 4 (Q13639 whole entry): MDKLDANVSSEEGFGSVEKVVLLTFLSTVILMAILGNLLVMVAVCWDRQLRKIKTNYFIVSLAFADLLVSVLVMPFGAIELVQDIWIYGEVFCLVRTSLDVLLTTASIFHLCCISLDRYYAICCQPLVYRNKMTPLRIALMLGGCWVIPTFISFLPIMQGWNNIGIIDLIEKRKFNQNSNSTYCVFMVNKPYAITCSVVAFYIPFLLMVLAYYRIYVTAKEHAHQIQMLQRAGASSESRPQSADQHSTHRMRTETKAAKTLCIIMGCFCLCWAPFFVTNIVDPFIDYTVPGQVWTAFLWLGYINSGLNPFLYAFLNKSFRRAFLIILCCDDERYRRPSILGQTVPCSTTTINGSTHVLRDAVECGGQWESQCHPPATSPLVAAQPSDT
# Chain of 5-hydroxytryptamine receptor 1E (P28566 whole entry): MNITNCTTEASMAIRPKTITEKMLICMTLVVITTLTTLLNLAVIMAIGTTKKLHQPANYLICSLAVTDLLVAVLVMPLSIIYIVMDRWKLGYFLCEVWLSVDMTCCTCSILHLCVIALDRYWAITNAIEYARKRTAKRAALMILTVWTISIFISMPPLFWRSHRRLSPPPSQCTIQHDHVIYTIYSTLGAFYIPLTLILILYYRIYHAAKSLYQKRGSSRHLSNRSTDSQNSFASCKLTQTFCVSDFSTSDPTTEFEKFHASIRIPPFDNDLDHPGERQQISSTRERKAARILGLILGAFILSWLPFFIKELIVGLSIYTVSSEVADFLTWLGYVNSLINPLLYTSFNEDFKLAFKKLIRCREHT
SMILES,Distribution ratio [1],bioavailability [2],pKi [3],AUC [4],clearance [5],pKi [6],bioavailability [7],pKi [8],pKi [9],pKi [10],pKi [11],pKi [12],pKi [13],pKi [14],pKi [15],pKi [16],pKi [17],pKi [18],pKi [19]
COc1ccc(S(=O)(=O)Nc2cc(Cl)cc(Cl)c2)cc1N1CCNCC1,0.02,51%,9.20,450 uM min uM-1,4 mL/min/kg,,,,,,,,,,,,,,
COc1ccc(S(=O)(=O)Nc2cc(Br)cc(F)c2Br)cc1N1CCNCC1,,,,,14 mL/min/kg,< 5.20,65%,< 5.30,< 5.00,< 5.30,< 5.10,< 5.40,< 5.40,< 5.30,< 5.00,< 5.30,< 5.10,< 5.40,< 5.00
